Experimental data from ChEMBL document CHEMBL1811897, “Nicotinic acetylcholine receptor efficacy and pharmacological properties of 3-(substituted phenyl)-2β-substituted tropanes” (J Med Chem, 2010).
Active and inactive are the calls of the source.

Legend:
[1] = tested on: Mus musculus; test: Inhibition of nicotine-induced hypolocomotion in ICR mouse assessed as number of photocell interruption dministered subcutaneously 15 mins prior to nicotine challenge and measured after 5 mins of […] nicotine challenge; assay type: functional, organism-based; design: dose 1.5 mg/kg, route subcutaneous
[2] = target: Sodium-dependent noradrenaline transporter (Homo sapiens, UniProt P23975); test: Inhibition of human NET expressed in HEK293 cells assessed as inhibition of [3H]NE reuptake after 10 mins by scintillation counting; assay type: cell-based
[3] = target: Sodium-dependent serotonin transporter (Homo sapiens, UniProt P31645); test: Inhibition of human SERTexpressed in HEK293 cells assessed as inhibition of [3H]5HT reuptake after 10 mins by scintillation counting; assay type: cell-based
[4] = tested on: Mus musculus; test: Inhibition of nicotine-induced conditioned place preference in ICR mouse assessed as activity count and time spent in chamberdministered subcutaneously 15 mins prior to 0.5 mg/kg nicotine challenge up to 4 days using photosensors; assay type: functional, organism-based; design: dose 0.5 mg/kg, route subcutaneous
Procedure, shortened: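 Unbiased three-compartment CPP in male ICR mice. Day 1: 5 min confinement to the middle compartment, then 15 min free access; mice were grouped by equal bias. Days 2–4: vehicle or test drug s.c. 15 min before nicotine (0.5 mg/kg s.c.) in the paired side, with saline on the opposite side, 20 min sessions. Day 5: drug-free test with photosensor recording. AD50 from ≥3 doses, ≥8 mice per dose.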

[5] = tested on: Mus musculus; test: Inhibition of nicotine-induced antinociception activity in ICR mouse assessed as latency to remove tail administered subcutaneously 15 mins prior to nicotine challenge and measured after 5 mins of 2.5 mg/kg nicotine challenge by tail-flick test; assay type: functional, organism-based; design: dose 2.5 mg/kg, route subcutaneous
Procedure, shortened: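 Radiant heat was aimed at the upper tail, with a 10 s cutoff. Baseline latency was 2–4 s for each mouse. Response was expressed as %MPE. AD50 with confidence limits came from ≥4 doses and ≥8 mice per dose.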

[6] = target: T1, Neuronal acetylcholine receptor; alpha4/beta2 (Homo sapiens, UniProt P17787+P43681); test: Agonist activity at human alpha4beta2 nAChR in SHEP1 cells assessed as 86Rb+ efflux at 5 nM to 100 uM; assay type: functional, cell-based
Procedure, shortened: (§1)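 Test ligands were applied alone at ~5 nM to 100 μM in 86Rb+ efflux assays. Cells were TE671/RD (endogenous muscle-type α1*), SH-SY5Y (endogenous α3β4*) or transfected SH-EP1 (human α4β2 or α4β4). Non-specific efflux was subtracted. Intrinsic activity was normalized to specific efflux, defined as efflux with fully efficacious carbamylcholine minus efflux with buffer alone.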

[7] = target: Cannabinoid receptor 1 (Homo sapiens) (UniProt P21554); test: Positive allosteric modulator activity at CB1 receptor
[8] = target: T2, Acetylcholine receptor; alpha1/beta1/delta/gamma (Homo sapiens, UniProt P02708+P07510+P11230+Q07001); test: Antagonist activity against human muscle-type alpha1beta1gammadelta nAChR in TE671/RD cells assessed as inhibition of carbamylcholine induced 86Rb+ efflux; assay type: functional, cell-based
Procedure, shortened: (§2)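 86Rb+ efflux was evoked by carbamylcholine at its EC80–EC90 concentration, with test ligand present. Cells were TE671/RD (α1*), SH-SY5Y (α3β4*) or transfected SH-EP1 (α4β2 or α4β4). For weak antagonists the minimum was fixed at 0%.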

[9] = target: T1, Neuronal acetylcholine receptor; alpha4/beta2; test: Antagonist activity against human alpha4beta2 nAChR in SHEP1 cells assessed as inhibition of carbamylcholine induced 86Rb+ efflux; assay type: functional, cell-based; procedure, shortened: as §2
[10] = tested on: Mus musculus; test: Antipyretic activity against nicotine-induced hypothermia in ICR mouse assessed as change in rectal temperature dministered subcutaneously 15 mins prior to nicotine challenge and measured after 30 mins of 2.5 mg/kg nicotine challenge; assay type: functional, organism-based; design: dose 2.5 mg/kg, route subcutaneous
Procedure, shortened: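 Male ICR mice (20–25 g) were pretreated with saline or test drug 15 min before s.c. nicotine at 2.5 mg/kg. Rectal temperature was read by thermistor probe (24 mm insertion) just before and 30 min after nicotine, and the change was taken. Ambient temperature was 21–24 °C. AD50 with confidence limits came from ≥4 doses and ≥8 mice per dose.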

[11] = target: T3, Neuronal acetylcholine receptor; alpha4/beta4 (Homo sapiens, UniProt P30926+P43681); test: Antagonist activity against human alpha4beta4 nAChR in SHEP1 cells assessed as inhibition of carbamylcholine induced 86Rb+ efflux; assay type: functional, cell-based; procedure, shortened: as §2
[12] = tested on: Mus musculus; test: Inhibition of nicotine-induced antinociception activity in ICR mouse assessed as paw licking and jumping latency dministered subcutaneously 15 mins prior to nicotine challenge and measured after 5 mins of 2.5 mg/kg nicotine challenge by hot plate test; assay type: functional, organism-based; design: dose 2.5 mg/kg, route subcutaneous
Procedure, shortened: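 Hot plate was held at 55 °C with a 40 s cutoff. End-point was paw lick or jump. Control latency was measured twice, ≥10 min apart. Response was calculated as %MPE. Groups of 8–12; AD50 from ≥4 doses.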

[13] = target: T2, Acetylcholine receptor; alpha1/beta1/delta/gamma; test: Agonist activity at human muscle-type alpha1beta1gammadelta nAChR in TE671/RD cells assessed as 86Rb+ efflux at 5 nM to 100 uM; assay type: functional, cell-based; procedure, shortened: as §1
[14] = target: T3, Neuronal acetylcholine receptor; alpha4/beta4; test: Agonist activity against human alpha4beta4 nAChR in SHEP1 cells assessed as 86Rb+ efflux at 5 nM to 100 uM; assay type: functional, cell-based; procedure, shortened: as §1
[15] = target: Sodium-dependent dopamine transporter (Homo sapiens, UniProt Q01959); test: Inhibition of human DAT expressed in HEK293 cells assessed as inhibition of [3H]DA reuptake after 10 mins by scintillation counting; assay type: cell-based

T3 sequence (P30926 whole entry): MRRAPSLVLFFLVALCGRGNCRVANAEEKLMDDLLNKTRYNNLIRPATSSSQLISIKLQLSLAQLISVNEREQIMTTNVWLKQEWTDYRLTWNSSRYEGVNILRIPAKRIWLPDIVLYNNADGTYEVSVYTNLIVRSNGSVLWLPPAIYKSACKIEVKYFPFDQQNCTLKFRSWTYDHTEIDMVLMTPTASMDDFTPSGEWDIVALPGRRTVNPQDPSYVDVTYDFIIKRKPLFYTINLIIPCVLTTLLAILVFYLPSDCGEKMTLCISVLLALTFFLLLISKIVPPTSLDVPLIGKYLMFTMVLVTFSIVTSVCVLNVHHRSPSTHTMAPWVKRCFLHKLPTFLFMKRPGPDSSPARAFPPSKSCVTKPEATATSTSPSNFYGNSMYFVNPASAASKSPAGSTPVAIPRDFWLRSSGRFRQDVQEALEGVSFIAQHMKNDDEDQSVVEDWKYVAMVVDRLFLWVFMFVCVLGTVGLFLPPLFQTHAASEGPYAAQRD
T3 sequence (P43681 whole entry): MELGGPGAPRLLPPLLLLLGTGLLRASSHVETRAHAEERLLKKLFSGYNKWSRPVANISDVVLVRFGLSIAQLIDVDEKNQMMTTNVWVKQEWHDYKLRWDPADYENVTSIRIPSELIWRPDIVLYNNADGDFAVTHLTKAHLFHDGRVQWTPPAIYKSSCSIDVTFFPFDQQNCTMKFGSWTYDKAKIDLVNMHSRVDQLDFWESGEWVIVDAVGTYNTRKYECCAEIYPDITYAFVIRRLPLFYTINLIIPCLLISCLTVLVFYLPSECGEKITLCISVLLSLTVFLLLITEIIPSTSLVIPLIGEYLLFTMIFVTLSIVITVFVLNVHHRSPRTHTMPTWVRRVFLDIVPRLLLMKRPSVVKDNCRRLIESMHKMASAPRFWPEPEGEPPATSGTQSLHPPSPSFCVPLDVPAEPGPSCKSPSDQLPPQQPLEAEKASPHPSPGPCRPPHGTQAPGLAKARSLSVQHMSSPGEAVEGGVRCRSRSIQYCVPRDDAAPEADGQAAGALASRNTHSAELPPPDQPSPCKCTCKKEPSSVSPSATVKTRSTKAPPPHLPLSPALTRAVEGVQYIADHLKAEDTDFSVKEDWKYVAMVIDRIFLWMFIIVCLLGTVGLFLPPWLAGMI
Sequence of Sodium-dependent noradrenaline transporter (P23975 whole entry): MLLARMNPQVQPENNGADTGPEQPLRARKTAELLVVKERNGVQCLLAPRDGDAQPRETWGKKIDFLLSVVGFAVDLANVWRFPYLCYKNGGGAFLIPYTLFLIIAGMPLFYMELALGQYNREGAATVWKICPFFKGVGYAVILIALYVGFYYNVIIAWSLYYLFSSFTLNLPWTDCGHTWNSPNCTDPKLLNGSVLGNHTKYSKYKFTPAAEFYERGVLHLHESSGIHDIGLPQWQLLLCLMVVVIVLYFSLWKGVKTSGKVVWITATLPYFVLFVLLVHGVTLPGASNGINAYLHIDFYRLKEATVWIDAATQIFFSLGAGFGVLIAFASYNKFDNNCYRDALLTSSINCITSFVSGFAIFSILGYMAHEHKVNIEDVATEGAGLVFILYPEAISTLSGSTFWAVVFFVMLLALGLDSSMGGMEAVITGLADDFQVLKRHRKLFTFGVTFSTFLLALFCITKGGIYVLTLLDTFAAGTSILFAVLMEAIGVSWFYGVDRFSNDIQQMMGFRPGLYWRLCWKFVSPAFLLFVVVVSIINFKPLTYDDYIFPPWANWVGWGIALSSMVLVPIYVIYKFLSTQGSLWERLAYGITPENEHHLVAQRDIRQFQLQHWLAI
T1 sequence (P17787 whole entry): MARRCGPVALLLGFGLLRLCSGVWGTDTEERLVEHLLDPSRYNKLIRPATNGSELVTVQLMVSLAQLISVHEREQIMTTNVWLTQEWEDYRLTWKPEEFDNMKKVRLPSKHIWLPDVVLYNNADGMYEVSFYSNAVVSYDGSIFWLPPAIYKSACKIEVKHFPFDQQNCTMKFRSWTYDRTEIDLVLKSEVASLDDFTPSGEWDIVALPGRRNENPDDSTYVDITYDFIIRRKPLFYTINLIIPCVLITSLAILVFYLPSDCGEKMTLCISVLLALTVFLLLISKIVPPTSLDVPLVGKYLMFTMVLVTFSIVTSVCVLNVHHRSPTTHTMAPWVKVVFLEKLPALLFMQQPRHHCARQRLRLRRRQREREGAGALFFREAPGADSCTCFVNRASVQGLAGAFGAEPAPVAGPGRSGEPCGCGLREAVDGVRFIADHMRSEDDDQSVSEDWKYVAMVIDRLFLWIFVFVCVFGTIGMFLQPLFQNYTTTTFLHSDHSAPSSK
T1 sequence (P43681 whole entry): as the sequence (P43681 whole entry) above
Sequence of Cannabinoid receptor 1 (Homo sapiens) (P21554 whole entry): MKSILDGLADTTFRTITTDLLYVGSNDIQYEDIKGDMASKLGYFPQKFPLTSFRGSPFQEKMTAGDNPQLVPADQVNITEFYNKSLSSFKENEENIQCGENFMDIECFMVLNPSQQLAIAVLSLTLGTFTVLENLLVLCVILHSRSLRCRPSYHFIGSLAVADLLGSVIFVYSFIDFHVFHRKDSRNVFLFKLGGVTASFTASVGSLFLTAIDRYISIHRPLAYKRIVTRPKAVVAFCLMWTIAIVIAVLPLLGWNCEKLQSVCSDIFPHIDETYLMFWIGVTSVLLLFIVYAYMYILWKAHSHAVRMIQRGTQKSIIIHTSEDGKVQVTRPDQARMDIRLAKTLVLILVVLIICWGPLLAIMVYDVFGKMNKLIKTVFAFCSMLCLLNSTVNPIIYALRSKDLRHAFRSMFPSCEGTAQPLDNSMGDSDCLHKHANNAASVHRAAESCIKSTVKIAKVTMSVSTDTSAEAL
T2 sequence (P02708 whole entry): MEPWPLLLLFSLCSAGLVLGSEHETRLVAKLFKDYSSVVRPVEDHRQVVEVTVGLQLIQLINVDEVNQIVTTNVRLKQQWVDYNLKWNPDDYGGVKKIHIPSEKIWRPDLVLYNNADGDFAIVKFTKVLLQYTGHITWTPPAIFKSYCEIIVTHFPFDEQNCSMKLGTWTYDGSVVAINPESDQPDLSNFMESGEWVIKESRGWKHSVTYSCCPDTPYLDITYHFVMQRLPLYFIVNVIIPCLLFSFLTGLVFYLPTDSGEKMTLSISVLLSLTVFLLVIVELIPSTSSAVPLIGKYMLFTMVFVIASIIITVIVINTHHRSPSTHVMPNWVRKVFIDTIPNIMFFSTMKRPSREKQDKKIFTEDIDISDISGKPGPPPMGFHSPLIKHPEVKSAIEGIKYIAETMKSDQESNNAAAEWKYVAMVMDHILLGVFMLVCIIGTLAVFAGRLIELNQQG
T2 sequence (P07510 whole entry): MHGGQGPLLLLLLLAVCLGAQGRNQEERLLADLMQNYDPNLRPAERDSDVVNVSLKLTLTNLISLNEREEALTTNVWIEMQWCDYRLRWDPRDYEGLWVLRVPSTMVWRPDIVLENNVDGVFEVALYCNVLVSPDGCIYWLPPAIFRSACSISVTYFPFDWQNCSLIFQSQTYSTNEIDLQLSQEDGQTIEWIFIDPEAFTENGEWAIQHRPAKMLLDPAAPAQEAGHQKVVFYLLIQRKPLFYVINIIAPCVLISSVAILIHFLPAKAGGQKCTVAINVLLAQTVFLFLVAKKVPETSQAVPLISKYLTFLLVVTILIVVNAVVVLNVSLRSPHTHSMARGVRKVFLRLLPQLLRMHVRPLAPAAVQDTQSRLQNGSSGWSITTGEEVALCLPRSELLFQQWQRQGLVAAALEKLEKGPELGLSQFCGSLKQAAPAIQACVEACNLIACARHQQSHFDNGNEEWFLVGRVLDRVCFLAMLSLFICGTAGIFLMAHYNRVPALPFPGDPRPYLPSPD
T2 sequence (P11230 whole entry): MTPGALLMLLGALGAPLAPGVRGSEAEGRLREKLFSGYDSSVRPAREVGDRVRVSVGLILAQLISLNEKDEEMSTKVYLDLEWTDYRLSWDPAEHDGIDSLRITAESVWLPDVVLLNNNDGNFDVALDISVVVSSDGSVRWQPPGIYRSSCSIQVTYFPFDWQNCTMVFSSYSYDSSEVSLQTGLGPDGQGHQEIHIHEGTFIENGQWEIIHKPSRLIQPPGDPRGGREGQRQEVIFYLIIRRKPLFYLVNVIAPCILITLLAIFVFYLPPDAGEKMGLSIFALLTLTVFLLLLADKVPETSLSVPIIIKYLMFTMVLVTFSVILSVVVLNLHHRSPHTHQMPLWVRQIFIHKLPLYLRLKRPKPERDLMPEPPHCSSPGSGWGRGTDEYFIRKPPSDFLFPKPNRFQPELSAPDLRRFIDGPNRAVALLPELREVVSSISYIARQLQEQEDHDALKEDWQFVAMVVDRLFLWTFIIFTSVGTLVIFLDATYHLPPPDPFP
T2 sequence (Q07001 whole entry): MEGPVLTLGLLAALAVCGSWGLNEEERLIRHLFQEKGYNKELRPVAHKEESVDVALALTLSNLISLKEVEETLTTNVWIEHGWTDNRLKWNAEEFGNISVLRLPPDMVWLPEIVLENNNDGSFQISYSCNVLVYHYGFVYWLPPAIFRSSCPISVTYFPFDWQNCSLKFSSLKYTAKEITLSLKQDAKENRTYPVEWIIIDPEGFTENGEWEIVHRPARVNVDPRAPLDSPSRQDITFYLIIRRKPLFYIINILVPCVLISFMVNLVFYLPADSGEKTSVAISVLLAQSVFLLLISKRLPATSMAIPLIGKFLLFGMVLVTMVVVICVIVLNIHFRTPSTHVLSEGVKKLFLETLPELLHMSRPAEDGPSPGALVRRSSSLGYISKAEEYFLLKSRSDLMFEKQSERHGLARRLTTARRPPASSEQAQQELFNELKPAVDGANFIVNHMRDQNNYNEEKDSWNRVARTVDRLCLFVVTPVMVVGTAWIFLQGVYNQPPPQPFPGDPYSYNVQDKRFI

Cc1ccc([C@H]2C[C@@H]3CC[C@H]([C@H]2c2cc(-c4ccc(Cl)cc4)no2)N3C)cc1
IC50 [1]: 8.7 mg/kg
IC50 [2]: 0.31 µM
IC50 [3]: > 100 µM
IC50 [4]: 0.013 mg/kg
IC50 [5]: > 20 mg/kg
Activity [6]: inactive
Activity [7]: Active
IC50 [8]: 95 µM
IC50 [9]: 942 µM
IC50 [10]: > 20 mg/kg
IC50 [11]: 57 µM
IC50 [12]: > 20 mg/kg
Activity [13]: inactive
Activity [14]: inactive
IC50 [15]: 0.011 µM
